Paper PMC4929832 (Nature, 2016)

Columns and labels:
PAK4 = PAK4 (Homo sapiens, UniProt O96013); assay: kinase panel; type: biochemical
AKT1 = AKT1 (Homo sapiens, UniProt P31749); assay: kinase panel; type: biochemical
PDGFR-BETA = PDGFR-BETA (Homo sapiens, UniProt P09619); assay: kinase panel; type: biochemical
RSK2 = RSK2 (Homo sapiens, UniProt P51812); assay: kinase panel; type: biochemical
PDK1 = PDK1 (Homo sapiens, UniProt O15530); assay: kinase panel; type: biochemical
PHK-GAMMA2 = PHK-GAMMA2 (Homo sapiens, UniProt P15735); assay: kinase panel; type: biochemical
CRAF = CRAF (Homo sapiens, UniProt P04049); assay: kinase panel; type: biochemical
ARK5 = ARK5 (Homo sapiens, UniProt O60285); assay: kinase panel; type: biochemical
AURORA-A = AURORA-A (Homo sapiens, UniProt O14965); assay: kinase panel; type: biochemical
PI3K-GAMMA = PI3K-GAMMA (Homo sapiens, UniProt P48736); assay: kinase panel; type: biochemical
SPHK1 = SPHK1 (Homo sapiens, UniProt Q9NYA1); assay: kinase panel; type: biochemical
Chain of SPHK1 (Q9NYA1 whole entry): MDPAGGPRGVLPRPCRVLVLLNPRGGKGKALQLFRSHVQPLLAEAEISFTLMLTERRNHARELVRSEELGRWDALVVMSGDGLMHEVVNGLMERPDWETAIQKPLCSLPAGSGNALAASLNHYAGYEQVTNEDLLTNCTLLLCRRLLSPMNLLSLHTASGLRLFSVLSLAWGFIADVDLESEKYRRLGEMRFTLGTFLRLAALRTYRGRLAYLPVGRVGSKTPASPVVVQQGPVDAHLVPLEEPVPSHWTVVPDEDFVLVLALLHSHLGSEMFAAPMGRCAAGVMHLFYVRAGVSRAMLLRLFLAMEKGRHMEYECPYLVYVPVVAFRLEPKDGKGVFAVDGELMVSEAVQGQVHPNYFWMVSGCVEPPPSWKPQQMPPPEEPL

PIM2 = PIM2 (Homo sapiens, UniProt Q9P1W9); assay: kinase panel; type: biochemical
MSK1 = MSK1 (Homo sapiens, UniProt O75582); assay: kinase panel; type: biochemical
BTK = BTK (Homo sapiens, UniProt Q06187); assay: kinase panel; type: biochemical
ITK = ITK (Homo sapiens, UniProt Q08881); assay: kinase panel; type: biochemical
EPH-A5 = EPH-A5 (Homo sapiens, UniProt P54756); assay: kinase panel; type: biochemical
PKC-THETA = PKC-THETA (Homo sapiens, UniProt Q04759); assay: kinase panel; type: biochemical
PKC-ZETA = PKC-ZETA (Homo sapiens, UniProt Q05513); assay: kinase panel; type: biochemical
CAMK2D = CAMK2D (Homo sapiens, UniProt Q13557); assay: kinase panel; type: biochemical
NDR2 = NDR2 (Homo sapiens, UniProt Q9Y2H1); assay: kinase panel; type: biochemical
Chain of NDR2 (Q9Y2H1 whole entry): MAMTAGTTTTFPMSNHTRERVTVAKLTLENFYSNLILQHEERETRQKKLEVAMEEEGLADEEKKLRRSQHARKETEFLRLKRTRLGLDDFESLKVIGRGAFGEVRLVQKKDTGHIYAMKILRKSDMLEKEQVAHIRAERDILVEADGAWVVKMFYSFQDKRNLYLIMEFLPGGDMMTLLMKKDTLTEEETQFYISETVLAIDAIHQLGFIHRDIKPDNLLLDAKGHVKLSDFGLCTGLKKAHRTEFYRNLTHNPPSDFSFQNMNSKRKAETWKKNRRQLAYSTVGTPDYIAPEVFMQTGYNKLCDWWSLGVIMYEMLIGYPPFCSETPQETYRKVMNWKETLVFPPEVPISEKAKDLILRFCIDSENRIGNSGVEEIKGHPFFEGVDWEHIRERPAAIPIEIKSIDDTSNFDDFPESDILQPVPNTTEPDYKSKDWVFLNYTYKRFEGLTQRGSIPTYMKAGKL

EPH-B2 = EPH-B2 (Homo sapiens, UniProt P29323); assay: kinase panel; type: biochemical
Chain of EPH-B2 (P29323 19-1055): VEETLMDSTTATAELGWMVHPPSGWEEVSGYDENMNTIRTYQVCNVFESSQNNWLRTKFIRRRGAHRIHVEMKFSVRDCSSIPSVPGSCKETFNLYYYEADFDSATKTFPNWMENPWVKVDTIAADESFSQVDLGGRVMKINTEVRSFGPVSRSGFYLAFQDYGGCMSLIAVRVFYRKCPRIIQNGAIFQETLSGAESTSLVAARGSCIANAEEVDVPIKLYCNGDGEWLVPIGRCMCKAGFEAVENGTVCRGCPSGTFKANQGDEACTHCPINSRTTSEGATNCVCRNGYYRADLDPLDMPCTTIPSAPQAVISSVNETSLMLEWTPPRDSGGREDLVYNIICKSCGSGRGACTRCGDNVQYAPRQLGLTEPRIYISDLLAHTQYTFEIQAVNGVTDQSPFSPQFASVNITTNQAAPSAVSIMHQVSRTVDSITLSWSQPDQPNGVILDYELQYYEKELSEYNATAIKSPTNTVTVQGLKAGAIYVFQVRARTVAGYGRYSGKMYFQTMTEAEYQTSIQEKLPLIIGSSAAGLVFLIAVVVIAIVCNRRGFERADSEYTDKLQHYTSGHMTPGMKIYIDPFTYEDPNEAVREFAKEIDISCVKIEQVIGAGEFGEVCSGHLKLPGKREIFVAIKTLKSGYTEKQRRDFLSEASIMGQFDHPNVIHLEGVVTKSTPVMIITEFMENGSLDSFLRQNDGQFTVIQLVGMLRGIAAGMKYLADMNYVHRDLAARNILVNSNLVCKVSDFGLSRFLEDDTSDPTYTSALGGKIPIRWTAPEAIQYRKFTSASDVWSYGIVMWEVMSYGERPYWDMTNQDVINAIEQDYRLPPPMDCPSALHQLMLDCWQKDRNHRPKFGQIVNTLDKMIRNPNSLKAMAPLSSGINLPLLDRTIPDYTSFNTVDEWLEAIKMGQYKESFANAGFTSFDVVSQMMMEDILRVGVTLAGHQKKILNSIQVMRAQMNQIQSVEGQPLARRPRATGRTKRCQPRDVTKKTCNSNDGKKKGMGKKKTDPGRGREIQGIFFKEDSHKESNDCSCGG

TNIK = TNIK (Homo sapiens, UniProt Q9UKE5); assay: kinase panel; type: biochemical
CDK1 = CDK1 (Homo sapiens, UniProt P06493); assay: kinase panel; type: biochemical
PLK3 = PLK3 (Homo sapiens, UniProt Q9H4B4); assay: kinase panel; type: biochemical
ERB-B2 = ERB-B2 (Homo sapiens, UniProt P04626); assay: kinase panel; type: biochemical
NEK7 = NEK7 (Homo sapiens, UniProt Q8TDX7); assay: kinase panel; type: biochemical
Chain of NEK7 (Q8TDX7 whole entry): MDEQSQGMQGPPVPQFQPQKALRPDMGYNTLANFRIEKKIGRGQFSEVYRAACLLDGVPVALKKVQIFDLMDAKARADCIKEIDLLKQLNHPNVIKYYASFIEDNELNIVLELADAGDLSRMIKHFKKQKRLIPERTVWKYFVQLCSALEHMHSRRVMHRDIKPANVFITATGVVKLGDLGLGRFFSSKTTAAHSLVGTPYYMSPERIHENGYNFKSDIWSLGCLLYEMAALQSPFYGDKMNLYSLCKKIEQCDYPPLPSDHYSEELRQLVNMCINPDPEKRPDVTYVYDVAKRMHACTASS

NEK9 = NEK9 (Homo sapiens, UniProt Q8TD19); assay: kinase panel; type: biochemical
TRKC = TRKC (Homo sapiens, UniProt Q16288); assay: kinase panel; type: biochemical
TSSK1 = TSSK1 (Homo sapiens, UniProt Q9BXA7); assay: kinase panel; type: biochemical
LOK = LOK (Homo sapiens, UniProt O94804); assay: kinase panel; type: biochemical
FGFR3 = FGFR3 (Homo sapiens, UniProt P22607); assay: kinase panel; type: biochemical
PRKG2 = PRKG2 (Homo sapiens, UniProt Q13237); assay: kinase panel; type: biochemical
Chain of PRKG2 (Q13237 whole entry): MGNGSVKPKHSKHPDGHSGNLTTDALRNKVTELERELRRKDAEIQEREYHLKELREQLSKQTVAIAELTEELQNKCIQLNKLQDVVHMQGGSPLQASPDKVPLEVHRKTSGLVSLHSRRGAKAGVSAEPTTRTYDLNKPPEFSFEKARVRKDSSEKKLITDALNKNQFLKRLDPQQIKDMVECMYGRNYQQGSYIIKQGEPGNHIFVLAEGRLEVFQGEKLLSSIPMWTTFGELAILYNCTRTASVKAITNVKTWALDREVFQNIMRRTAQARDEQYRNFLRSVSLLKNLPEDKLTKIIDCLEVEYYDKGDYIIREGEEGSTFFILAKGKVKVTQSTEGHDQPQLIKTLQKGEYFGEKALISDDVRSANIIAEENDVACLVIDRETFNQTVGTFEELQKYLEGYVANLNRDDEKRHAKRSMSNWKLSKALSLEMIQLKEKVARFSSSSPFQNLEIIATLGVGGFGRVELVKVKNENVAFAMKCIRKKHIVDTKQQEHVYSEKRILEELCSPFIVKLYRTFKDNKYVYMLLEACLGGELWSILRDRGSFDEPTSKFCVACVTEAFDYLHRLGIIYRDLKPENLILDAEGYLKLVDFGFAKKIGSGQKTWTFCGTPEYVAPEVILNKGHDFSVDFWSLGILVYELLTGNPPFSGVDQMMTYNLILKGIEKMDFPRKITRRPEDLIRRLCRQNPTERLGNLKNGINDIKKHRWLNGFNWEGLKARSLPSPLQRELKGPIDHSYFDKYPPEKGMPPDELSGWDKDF

TTK = TTK (Homo sapiens, UniProt P33981); assay: kinase panel; type: biochemical
CDK9-CYCLINT1 = CDK9-CYCLINT1 (Homo sapiens, UniProt P50750); assay: kinase panel; type: biochemical
P70S6K2 = P70S6K2 (Homo sapiens, UniProt Q9UBS0); assay: kinase panel; type: biochemical
PAK3 = PAK3 (Homo sapiens, UniProt O75914); assay: kinase panel; type: biochemical
Dopamine D2 receptor = Dopamine D2 receptor (Homo sapiens, UniProt P14416); assay: Dopamine D2 receptor assay; type: binding
Progesterone Receptor = Progesterone Receptor (Homo sapiens, UniProt P06401); assay: Progesterone Receptor agonist assay; type: cell-based
Chain of Progesterone Receptor (P06401 whole entry, species assumed): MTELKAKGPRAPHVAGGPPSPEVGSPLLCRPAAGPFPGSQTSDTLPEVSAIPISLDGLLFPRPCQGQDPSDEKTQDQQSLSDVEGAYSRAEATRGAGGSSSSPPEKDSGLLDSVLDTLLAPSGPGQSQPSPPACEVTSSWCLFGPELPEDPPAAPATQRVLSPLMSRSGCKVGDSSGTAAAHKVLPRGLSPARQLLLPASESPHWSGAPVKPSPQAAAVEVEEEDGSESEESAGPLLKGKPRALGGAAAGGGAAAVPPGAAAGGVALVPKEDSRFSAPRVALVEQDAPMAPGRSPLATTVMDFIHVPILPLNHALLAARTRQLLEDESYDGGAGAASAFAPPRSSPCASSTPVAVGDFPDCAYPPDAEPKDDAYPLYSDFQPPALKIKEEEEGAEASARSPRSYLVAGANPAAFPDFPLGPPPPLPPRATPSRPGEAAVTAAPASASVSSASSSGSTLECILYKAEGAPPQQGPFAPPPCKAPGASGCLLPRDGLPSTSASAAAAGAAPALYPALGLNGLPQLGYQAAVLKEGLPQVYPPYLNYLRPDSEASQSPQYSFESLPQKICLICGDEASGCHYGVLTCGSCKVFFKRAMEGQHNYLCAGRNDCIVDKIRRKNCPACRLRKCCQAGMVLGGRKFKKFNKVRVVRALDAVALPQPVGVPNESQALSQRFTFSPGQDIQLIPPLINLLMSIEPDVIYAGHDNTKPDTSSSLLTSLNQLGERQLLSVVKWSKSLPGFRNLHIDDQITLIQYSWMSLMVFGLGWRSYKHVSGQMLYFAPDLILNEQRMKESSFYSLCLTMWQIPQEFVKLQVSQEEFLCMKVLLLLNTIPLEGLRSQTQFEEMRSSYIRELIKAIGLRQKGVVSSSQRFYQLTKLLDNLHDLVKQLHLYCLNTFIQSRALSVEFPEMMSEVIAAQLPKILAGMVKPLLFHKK

Serotonin 5HT2A = Serotonin 5HT2A (Homo sapiens, UniProt P28223); assay: Serotonin 5HT2A calcium flux assay; type: cell-based
[1] = system: exon19del/T790M EGFR mutant lung tumors (genetically engineered mice); assay: Mouse efficacy study, tumor volume by MRI; type: in vivo; conditions: EAI045 60 mg/kg with cetuximab 1 mg I.P. every other day
Summary of the method: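 Transgenic lung tumors were induced at 6 weeks of age: exon19del/T790M mice by doxycycline diet, L858R/T790M/C797S mice by intranasal Ad-Cre. The test compound in 10% NMP/90% PEG-300 was given at 60 mg/kg daily by oral gavage. […] MRI ran at baseline and every 2 weeks, and tumor volume was quantified in 3D at 4 weeks. Cohorts were non-blinded and not randomized.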

[2] = target: EGFR L858R/T790M in H1975 cells (Homo sapiens, UniProt P00533, L858R/T790M); assay: EGFR phosphorylation by western blotting; type: cell-based; conditions: western blot, 3h

Chain of PAK4 (O96013 whole entry): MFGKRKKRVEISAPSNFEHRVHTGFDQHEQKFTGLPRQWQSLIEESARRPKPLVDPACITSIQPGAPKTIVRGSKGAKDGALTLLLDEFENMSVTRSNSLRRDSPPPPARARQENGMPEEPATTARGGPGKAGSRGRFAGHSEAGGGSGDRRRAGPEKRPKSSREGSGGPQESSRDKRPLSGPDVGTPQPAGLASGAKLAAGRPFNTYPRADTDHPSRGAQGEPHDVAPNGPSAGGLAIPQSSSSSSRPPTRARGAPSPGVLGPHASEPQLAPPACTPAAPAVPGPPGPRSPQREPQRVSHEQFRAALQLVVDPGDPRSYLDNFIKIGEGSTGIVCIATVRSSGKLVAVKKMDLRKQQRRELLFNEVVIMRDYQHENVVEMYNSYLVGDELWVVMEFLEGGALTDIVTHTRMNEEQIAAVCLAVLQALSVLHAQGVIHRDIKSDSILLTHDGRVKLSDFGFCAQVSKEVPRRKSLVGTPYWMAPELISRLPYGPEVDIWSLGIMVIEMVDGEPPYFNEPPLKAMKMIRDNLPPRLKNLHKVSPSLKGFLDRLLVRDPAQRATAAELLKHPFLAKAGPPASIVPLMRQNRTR
Chain of PDK1 (O15530 whole entry): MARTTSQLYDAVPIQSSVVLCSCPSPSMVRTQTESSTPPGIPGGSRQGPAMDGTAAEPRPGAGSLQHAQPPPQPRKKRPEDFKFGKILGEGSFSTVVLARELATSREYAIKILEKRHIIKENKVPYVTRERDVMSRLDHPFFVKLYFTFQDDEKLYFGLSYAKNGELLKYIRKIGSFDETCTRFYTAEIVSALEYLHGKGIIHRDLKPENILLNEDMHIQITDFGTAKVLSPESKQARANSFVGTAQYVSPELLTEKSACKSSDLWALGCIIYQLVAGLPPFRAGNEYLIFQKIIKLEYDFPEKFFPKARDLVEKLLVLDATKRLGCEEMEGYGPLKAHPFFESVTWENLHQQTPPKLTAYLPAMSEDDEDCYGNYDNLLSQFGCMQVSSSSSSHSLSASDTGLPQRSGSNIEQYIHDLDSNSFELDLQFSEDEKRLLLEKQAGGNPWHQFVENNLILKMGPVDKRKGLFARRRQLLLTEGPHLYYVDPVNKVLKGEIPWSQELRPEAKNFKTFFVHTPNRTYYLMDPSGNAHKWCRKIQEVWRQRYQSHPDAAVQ

inhibition at 1 µM (PAK4): 0%
inhibition at 1 µM (AKT1): 0%
inhibition at 1 µM (PDGFR-BETA): 4%
inhibition at 1 µM (RSK2): 0%
inhibition at 1 µM (PDK1): 0%
inhibition at 1 µM (PHK-GAMMA2): 0%
inhibition at 1 µM (CRAF): 0%
inhibition at 1 µM (ARK5): 0%
inhibition at 1 µM (AURORA-A): 0%
inhibition at 1 µM (PI3K-GAMMA): 0%
inhibition at 1 µM (SPHK1): 0%
inhibition at 1 µM (PIM2): 2%
inhibition at 1 µM (MSK1): 0%
inhibition at 1 µM (BTK): 0%
inhibition at 1 µM (ITK): 0%
inhibition at 1 µM (EPH-A5): 4%
inhibition at 1 µM (PKC-THETA): 0%
inhibition at 1 µM (PKC-ZETA): 0%
inhibition at 1 µM (CAMK2D): 4%
inhibition at 1 µM (NDR2): 0%
inhibition at 1 µM (EPH-B2): 0%
inhibition at 1 µM (TNIK): 0%
inhibition at 1 µM (CDK1): 2%
inhibition at 1 µM (PLK3): 5%
inhibition at 1 µM (ERB-B2): 4%
inhibition at 1 µM (NEK7): 0%
inhibition at 1 µM (TRKC): 4%
inhibition at 1 µM (TSSK1): 2%
inhibition at 1 µM (LOK): 1%
inhibition at 1 µM (FGFR3): 1%
inhibition at 1 µM (PRKG2): 8%
inhibition at 1 µM (TTK): 0%
inhibition at 1 µM (CDK9-CYCLINT1): 6%
inhibition at 1 µM (P70S6K2): 0%
inhibition at 1 µM (PAK3): 0%
IC50 (Dopamine D2 receptor): > 30 µM
IC50 (Progesterone Receptor): > 30 µM
IC50 (Serotonin 5HT2A): > 30 µM
SMILES: O=C(Nc1nccs1)C(c1cc(F)ccc1O)N1Cc2ccccc2C1=O (centres unmarked) [EAI045, 2-(5-fluoro-2-hydroxyphenyl)-2-(1-oxo-2,3-dihydro-1H-isoindol-2-yl)-N-(1,3-thiazol-2-yl)acetamide]
inhibition at 1 µM (NEK9): 0%
tumor response [1]: failed to respond
EGFR autophosphorylation [2]: potently decreased, but did not completely eliminate EGFR autophosphorylation
